Reference: ChEMBL document CHEMBL3351652, “First photoswitchable neurotransmitter transporter inhibitor: light-induced control of γ-aminobutyric acid transporter 1 (GAT1) activity in mouse brain” (J Med Chem, 2014)
Active and inactive are the calls of the source. The rule behind the calls is not given here.

Legend:
[1] = Half life of thermal relaxation of the compound in D2O in dark at 10 mM by 1H NMR analysis; format: physicochemical; details: 10000 µM
Summary of the method: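 Thermal relaxation of the photoisomer back to the (E)-form followed in the dark by 1H NMR in D2O, 10 mM, at 37 °C.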

[2] = biological target: T1, Sodium- and chloride-dependent GABA transporter 1 (Mus musculus, UniProt P31648); assay: Inhibition of mouse GAT1 stably expressed in HEK293 assessed as inhibition of [3H]GABA uptake treated with compound irradiated at 350 nm for 30 mins measured after 25 mins by liquid scintillation counting; format: cell-based
[3] = biological target: T1, Sodium- and chloride-dependent GABA transporter 1; assay: Inhibition of mouse GAT1 stably expressed in HEK293 assessed as inhibition of [3H]GABA uptake after 25 mins by liquid scintillation counting; format: cell-based
Summary of the method: (§1)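 HEK cells stably expressing the individual murine GABA transporter subtype; standardized [3H]GABA uptake assay adapted for photoswitchable ligands, run with the pure (E)-isomers; inhibition expressed as pIC50 ± SEM.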

[4] = biological target: T1, Sodium- and chloride-dependent GABA transporter 1; assay: Inhibition of mouse GAT1 stably expressed in HEK293 assessed as inhibition of [3H]GABA uptake treated with compound irradiated at 375 nm for 30 mins measured after 25 mins by liquid scintillation counting; format: cell-based
GABA transporter 2 = biological target: T2, GABA transporter 2 (Mus musculus, UniProt P31651); assay: Inhibition of mouse GAT2 stably expressed in HEK293 assessed as inhibition of [3H]GABA uptake after 25 mins by liquid scintillation counting; format: cell-based; summary of the method: as §1
T2 sequence (P31651 whole entry): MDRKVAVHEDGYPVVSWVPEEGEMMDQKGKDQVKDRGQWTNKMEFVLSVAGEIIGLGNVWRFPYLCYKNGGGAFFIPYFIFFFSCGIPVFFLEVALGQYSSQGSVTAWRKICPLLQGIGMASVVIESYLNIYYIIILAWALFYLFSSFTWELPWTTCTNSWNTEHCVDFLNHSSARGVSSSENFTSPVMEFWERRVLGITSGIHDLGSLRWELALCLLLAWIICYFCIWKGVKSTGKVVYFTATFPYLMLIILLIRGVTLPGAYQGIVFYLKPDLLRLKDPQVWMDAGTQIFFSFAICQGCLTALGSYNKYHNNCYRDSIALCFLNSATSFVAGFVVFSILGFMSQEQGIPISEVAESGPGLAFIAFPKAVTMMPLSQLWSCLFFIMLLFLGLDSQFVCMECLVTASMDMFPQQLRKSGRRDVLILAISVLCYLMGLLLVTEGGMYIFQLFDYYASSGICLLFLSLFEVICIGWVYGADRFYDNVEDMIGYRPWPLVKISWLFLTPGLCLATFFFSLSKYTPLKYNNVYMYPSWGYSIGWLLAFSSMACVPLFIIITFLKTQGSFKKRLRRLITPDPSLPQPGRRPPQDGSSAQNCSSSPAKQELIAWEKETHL

GABA transporter 3 = biological target: T3, GABA transporter 3 (Mus musculus, UniProt P31649); assay: Inhibition of mouse GAT3 stably expressed in HEK293 assessed as inhibition of [3H]GABA uptake after 25 mins by liquid scintillation counting; format: cell-based; summary of the method: as §1
T3 sequence (P31649 whole entry): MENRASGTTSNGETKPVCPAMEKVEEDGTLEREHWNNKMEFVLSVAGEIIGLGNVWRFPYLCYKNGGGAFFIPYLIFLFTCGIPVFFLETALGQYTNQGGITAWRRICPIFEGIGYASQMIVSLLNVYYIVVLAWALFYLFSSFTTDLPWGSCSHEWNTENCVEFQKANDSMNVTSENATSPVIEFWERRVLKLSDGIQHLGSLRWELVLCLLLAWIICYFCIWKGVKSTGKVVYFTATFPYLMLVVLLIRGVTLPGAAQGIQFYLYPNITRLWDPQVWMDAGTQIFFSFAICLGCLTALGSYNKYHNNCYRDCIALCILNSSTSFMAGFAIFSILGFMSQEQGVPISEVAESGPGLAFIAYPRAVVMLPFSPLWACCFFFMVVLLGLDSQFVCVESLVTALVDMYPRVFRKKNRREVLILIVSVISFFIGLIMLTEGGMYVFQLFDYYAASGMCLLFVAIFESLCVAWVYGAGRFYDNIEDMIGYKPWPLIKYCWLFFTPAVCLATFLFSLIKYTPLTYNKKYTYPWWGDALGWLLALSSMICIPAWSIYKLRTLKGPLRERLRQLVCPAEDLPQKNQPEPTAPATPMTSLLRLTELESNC

GABA transporter 4 = biological target: T4, GABA transporter 4 (Mus musculus, UniProt P31650); assay: Inhibition of mouse GAT4 stably expressed in HEK293 assessed as inhibition of [3H]GABA uptake after 25 mins by liquid scintillation counting; format: cell-based; summary of the method: as §1
T4 sequence (P31650 whole entry): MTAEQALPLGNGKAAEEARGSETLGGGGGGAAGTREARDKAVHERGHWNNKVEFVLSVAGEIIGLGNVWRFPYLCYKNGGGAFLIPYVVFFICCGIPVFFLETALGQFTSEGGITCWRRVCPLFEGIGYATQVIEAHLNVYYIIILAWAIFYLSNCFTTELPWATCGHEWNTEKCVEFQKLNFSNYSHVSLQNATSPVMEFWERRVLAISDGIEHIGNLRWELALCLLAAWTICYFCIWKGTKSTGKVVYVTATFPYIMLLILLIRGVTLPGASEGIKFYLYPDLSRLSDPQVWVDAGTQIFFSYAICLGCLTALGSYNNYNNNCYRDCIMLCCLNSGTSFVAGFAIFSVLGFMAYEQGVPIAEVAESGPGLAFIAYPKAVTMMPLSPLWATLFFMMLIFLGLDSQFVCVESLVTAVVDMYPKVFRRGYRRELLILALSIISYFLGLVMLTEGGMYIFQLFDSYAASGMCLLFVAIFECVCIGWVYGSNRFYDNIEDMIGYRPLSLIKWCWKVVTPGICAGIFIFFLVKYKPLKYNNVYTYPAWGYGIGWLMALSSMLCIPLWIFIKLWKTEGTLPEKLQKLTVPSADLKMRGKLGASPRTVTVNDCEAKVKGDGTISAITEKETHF

[5] = biological target: Sodium- and chloride-dependent GABA transporter 1 (Mus musculus) (UniProt P31648); assay: Selectivity ratio of IC50 for mouse GAT1 stably expressed in HEK293 assessed as inhibition of [3H]GABA uptake after 25 mins to IC50 for mouse GAT1 stably expressed in HEK293 assessed as inhibition of [3H]GABA uptake treated with compound irradiated at 375 nm for 30 mins measured after 25 mins
[6] = biological target: Sodium- and chloride-dependent GABA transporter 1 (Mus musculus) (UniProt P31648); assay: Inhibition of GAT1 in C57BL/6N mouse dentate gyrus granule cells assessed as induction of tonic GABAA receptor-mediated current at -70 mV holding potential non-UV irradiated compound treated at 20 uM by patch-clamp analysis
[7] = biological target: Sodium- and chloride-dependent GABA transporter 1 (Mus musculus) (UniProt P31648); assay: Inhibition of GAT1 in C57BL/6N mouse dentate gyrus granule cells assessed as induction of tonic GABAA receptor-mediated current at -70 mV holding potential UV irradiated compound treated at 20 uM by patch-clamp analysis
[8] = biological target: Sodium- and chloride-dependent GABA transporter 1 (Mus musculus) (UniProt P31648); assay: Inhibition of GAT1 in C57BL/6N mouse dentate gyrus granule cells assessed as induction of tonic GABAA receptor-mediated current at -70 mV holding potential compound treated at 20 uM followed by neuronal tissue UV-irradiation by patch-clamp analysis
[9] = Half life of thermal relaxation of the compound in DMSO-d6/phosphate-buffer at pH 7.4 in dark at 50 uM by UV/vis-spectroscopy; format: physicochemical; details: pH 7.4, 50 µM
Summary of the method: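 Photoisomer relaxation to (E) monitored in the dark by UV/vis spectroscopy at 50 μM in DMSO-d6/phosphate buffer (pH 7.4) 1:200 (v/v), 25 °C; half-life derived from this thermal back-isomerization.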

SMILES | t1/2 [1] [h] | IC50 [2] [µM] | IC50 [3] [µM] | IC50 [4] [µM] | IC50 (GABA transporter 2) [µM] | IC50 (GABA transporter 3) [µM] | IC50 (GABA transporter 4) [µM] | also measured
O=C(O)C1CCCN(CCOCCc2ccccc2/N=N\c2ccccc2)C1 (stereo not given) | 115 | 5.5 | – | – | – | – | – | –
O=C(O)[C@@H]1CCCN(CCOCCc2cccc(/N=N/c3cccc4ccccc34)c2)C1 | – | – | 0.407 | 1.66 | 64.6 | 25.1 | 30.9 | Ratio IC50 [5]: 4; inhibition [6]: Active; inhibition [7]: inactive; inhibition [8]: inactive
O=C(O)[C@@H]1CCCN(CCOCCc2ccc(/N=N\c3cccc4ccccc34)cc2)C1 | – | – | – | 0.794 | – | – | – | t1/2 [9]: 13.6 h
O=C(O)[C@@H]1CCCN(CCOCCc2cccc(/N=N\c3cccc4ccccc34)c2)C1 | – | – | – | 1.66 | – | – | – | t1/2 [9]: 19.3 h
O=C(O)C1CCCN(CCOCCc2ccccc2/N=N/c2ccccc2)C1 (stereo not given) | – | 5.5 | 10.7 | – | 234 | 145 | 562 | –
O=C(O)C1CCCN(CCOCCc2ccc(/N=N/c3ccccc3)cc2)C1 (stereo not given) | – | 4.57 | 1.91 | – | > 1000 | > 1000 | > 1000 | –
O=C(O)C1CCCN(CCOCCc2cccc(/N=N\c3ccccc3)c2)C1 (stereo not given) | 140 | 4.17 | – | – | – | – | – | –
O=C(O)C1CCCN(CCOCCc2cccc(/N=N/c3ccccc3)c2)C1 (stereo not given) | – | 4.17 | 3.16 | – | 339 | 148 | 209 | –
O=C(O)C1CCCN(CCOCCc2ccc(/N=N\c3ccccc3)cc2)C1 (stereo not given) | 57.6 | 4.57 | – | – | – | – | – | –
O=C(O)[C@@H]1CCCN(CCOCCc2ccc(/N=N/c3cccc4ccccc34)cc2)C1 | – | – | 0.269 | 0.794 | 20.4 | 19.5 | 22.9 | Ratio IC50 [5]: 3
